pIC50: −log10 of the molar value. Blank lines part the entries; values can stand above or below the molecule they belong to.
Legend:
Salmonella typhimurium [1] = test: Mutagenic activity in Salmonella typhimurium TA98 at 0.04 to 4 ug/plate by Ames test; type: toxicity, organism-based; settings: salmonella enterica subsp. enterica serovar typhimurium
Method in brief: (§1)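 Ames plate-incorporation assay with S. typhimurium TA98 in Vogel-Bonner E minimal glucose agar. Toxicity toward the bacteria was checked first. DMSO solutions were run in triplicate at five consecutive third-dilutions, starting at the highest non-toxic dose. Positive controls were 4-nitro-o-phenylenediamine (20.0 μg/plate) and 2-aminofluorene (10.0 μg/plate); DMSO was the negative control. Revertants were counted manually. A compound was called mutagenic when revertants were at least twice the negative control at two or more consecutive doses.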

Trypanosoma cruzi [2] = test: Antitrypanosomal activity against Trypanosoma cruzi Tulahuen 2 epimastigotes assessed as growth inhibition after 5 days; type: functional, organism-based; settings: Trypanosoma cruzi, Tulahuen 2, 120 h
Method in brief: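 Epimastigotes were grown axenically at 28 °C in BHI-tryptose with 5% FBS and seeded from a 5–7 day culture at 1 × 10⁶ cells/mL. Drug from a DMSO stock was added (final DMSO ≤0.4%; the control contained 0.4% DMSO). Duplicates were run. A600 was read at day 5, and % inhibition was calculated relative to day-0 and control readings. IC50 = concentration that halves the absorbance ratio.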

Salmonella typhimurium [3] = test: Mutagenic activity in Salmonella typhimurium TA98 at 0.04 to 4 ug/plate by Ames test in presence of mouse liver S9 fraction; type: toxicity, organism-based; settings: salmonella enterica subsp. enterica serovar typhimurium; method in brief: as §1
[4] = Stability of the compound in aqueous solution assessed as compound remaining at 1 mM at pH 6 after 1 hr by TLC analysis; type: physicochemical; settings: aqueous solution, pH 6; read-out: Stability
Method in brief: (§2)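 DMSO stocks diluted to final 1 mM in KCl·HCl pH 1.0, citrate pH 6.0, Tris·HCl pH 7.4 or borax·HCl pH 9.0 buffer. Incubated 1 h at 37 °C, then ethyl acetate extracts checked by TLC for decomposition products.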

[5] = Stability of the compound in aqueous solution assessed as compound remaining at 1 mM at pH 7.4 after 1 hr by TLC analysis; type: physicochemical; settings: aqueous solution, pH 7.4; read-out: Stability; method in brief: as §2
[6] = Stability of the compound in aqueous solution assessed as compound remaining at 1 mM at pH 9 after 1 hr by TLC analysis; type: physicochemical; settings: aqueous solution, pH 9; read-out: Stability; method in brief: as §2
Trypanosoma cruzi [7] = test: Antitrypanosomal activity against Trypanosoma cruzi Sylvio X-10 amastigotes infected in African green monkey Vero cells assessed as eradication of amastigotes after 5 days by Giemsa staining-based assay; type: functional, organism-based; settings: Sylvio X-10, Vero, 120 h
Method in brief: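 VERO cells in RPMI 1640 with 10% hiFCS were allowed to adhere for 24 h at 37 °C in 5% CO₂, then infected with tissue-derived trypomastigotes at 10:1. Free parasites were washed off after 24 h, and cultures were treated at five compound doses (text gives 72 h / 5 days). Cultures were methanol-fixed and Giemsa-stained, and infected cells were counted among 300. Quadruplicates were run in three independent experiments. IC50/IC90 were obtained by sigmoidal regression.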

Salmonella typhimurium [8] = test: Mutagenic activity in Salmonella typhimurium TA1537 at 0.03 to 0.2 ug/plate by Ames test; type: toxicity, organism-based; settings: salmonella enterica subsp. enterica serovar typhimurium
Method in brief: (§3)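 Direct plate incubation on minimal glucose agar (Vogel-Bonner E). Compound toxicity to the bacteria was checked first. DMSO solutions were tested at five consecutive 3-fold dilutions, starting from the highest non-toxic dose, in triplicate, without metabolic activation. DMSO served as negative control. Revertants were counted manually; mutagenic = revertants at least double the negative control at two or more consecutive doses.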

Salmonella typhimurium [9] = test: Mutagenic activity in Salmonella typhimurium TA102 at […] ug/plate by Ames test; type: toxicity, organism-based; settings: salmonella enterica subsp. enterica serovar typhimurium; method in brief: as §3
Salmonella typhimurium [10] = test: Mutagenic activity in Salmonella typhimurium TA1537 at 0.03 to 0.2 ug/plate by Ames test in presence of mouse liver S9 fraction; type: toxicity, organism-based; settings: salmonella enterica subsp. enterica serovar typhimurium, in the assay text read “0.003 to 0.2 ug/plate” for “0.03 to 0.2 ug/plate”
Method in brief: (§4)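 Plate-incorporation Ames test on minimal glucose agar with 500 μL Aroclor-treated mouse liver S9 added. DMSO solutions were tested at five consecutive 3-fold dilutions from the highest non-toxic dose, in triplicate, with a DMSO negative control. Revertants were counted manually; a compound was scored mutagenic when revertants were at least twice the negative control for two or more consecutive doses.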

Salmonella typhimurium [11] = test: Mutagenic activity in Salmonella typhimurium TA100 at 3.09 to 250 ug/plate by Ames test in presence of mouse liver S9 fraction; type: toxicity, organism-based; settings: salmonella enterica subsp. enterica serovar typhimurium; method in brief: as §4
Salmonella typhimurium [12] = test: Mutagenic activity in Salmonella typhimurium TA98 at 6 to 500 ug/plate by Ames test in presence of mouse liver S9 fraction; type: toxicity, organism-based; settings: salmonella enterica subsp. enterica serovar typhimurium; method in brief: as §1
[13] = Stability of the compound in aqueous solution assessed as compound remaining at 1 mM at pH 1 after 1 hr by TLC analysis; type: physicochemical; settings: read-out: Stability; method in brief: as §2
Salmonella typhimurium [14] = test: Mutagenic activity in Salmonella typhimurium TA102 at […] ug/plate by Ames test in presence of mouse liver S9 fraction; type: toxicity, organism-based; settings: salmonella enterica subsp. enterica serovar typhimurium; method in brief: as §4
Trypanosoma cruzi [15] = test: Antitrypanosomal activity against Trypanosoma cruzi Sylvio X-10 amastigotes infected in African green monkey Vero cells assessed as eradication of amastigotes after 72 hrs by Giemsa staining-based assay; settings: Sylvio X-10, Vero
Salmonella typhimurium [16] = test: Mutagenic activity in Salmonella typhimurium TA98 at 6 to 500 ug/plate by Ames test; type: toxicity, organism-based; settings: salmonella enterica subsp. enterica serovar typhimurium; method in brief: as §1
Salmonella typhimurium [17] = test: Mutagenic activity in Salmonella typhimurium TA1535 at […] ug/plate by Ames test in presence of mouse liver S9 fraction; type: toxicity, organism-based; settings: salmonella enterica subsp. enterica serovar typhimurium; method in brief: as §4
Salmonella typhimurium [18] = test: Mutagenic activity in Salmonella typhimurium TA1535 at […] ug/plate by Ames test; type: toxicity, organism-based; settings: salmonella enterica subsp. enterica serovar typhimurium; method in brief: as §3
Salmonella typhimurium [19] = test: Mutagenic activity in Salmonella typhimurium TA100 at 3.09 to 250 ug/plate by Ames test; type: toxicity, organism-based; settings: salmonella enterica subsp. enterica serovar typhimurium; method in brief: as §3
[20] = Selectivity index, ratio of IC50 for African green monkey Vero cells to IC50 for Trypanosoma cruzi Sylvio X-10 amastigotes; type: toxicity, cell-based; settings: read-out: Ratio IC50
Method in brief: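 VERO cytotoxicity: cells exposed 48 h at 37 °C, 5% CO2 to serial dilutions from a maximum of 2000 μM (DMSO stocks; DMSO <0.1% control); growth inhibition read by MTT at 570 nm. Amastigote IC50: Sylvio X-10-infected VERO cells, five doses, infected cells counted among 300 (Giemsa), quadruplicate, three experiments, sigmoidal fit. SI = IC50 VERO / IC50 amastigote.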

[21] = Cytotoxicity against African green monkey Vero cells assessed as growth inhibition at 25 uM after 48 hrs by MTT assay relative to control; type: cell-based; settings: chlorocebus sabaeus, read-out: GI
Method in brief: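 VERO cells were exposed to serial dilutions in fresh medium of compounds dissolved in DMSO, for 48 h at 37 °C in 5% CO₂. A DMSO (<0.1%) negative control was included. Growth inhibition was read by MTT at 570 nm; nifurtimox was the positive control.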

Salmonella typhimurium [22] = test: Mutagenic activity in Salmonella typhimurium TA98 at 0.005 to 0.4 ug/plate by Ames test; type: toxicity, organism-based; settings: salmonella enterica subsp. enterica serovar typhimurium; method in brief: as §3
[23] = Selectivity index, ratio of IC50 for human RBC to IC50 for Trypanosoma cruzi Tulahuen 2 epimastigotes
Method in brief: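 Hemolysis: washed human erythrocytes (2% w/v in PBS) incubated 24 h at 37 °C with compound at final 50, 100 and 200 μM. Ten replicates per concentration. Hemoglobin release read at 405 nm against water lysis as 100%; amphotericin B 1.5 μM was the positive control. SI = IC50 red cells / parasite IC50 (Sylvio X-10 amastigotes or Tulahuen 2 epimastigotes).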

Salmonella typhimurium [24] = test: Mutagenic activity in Salmonella typhimurium TA98 at 0.005 to 0.4 ug/plate by Ames test in presence of mouse liver S9 fraction; type: toxicity, organism-based; settings: salmonella enterica subsp. enterica serovar typhimurium; method in brief: as §4
Salmonella typhimurium [25] = test: Mutagenic activity in Salmonella typhimurium TA98 at 0.05 to 4 ug/plate by Ames test in presence of mouse liver S9 fraction; type: toxicity, organism-based; settings: salmonella enterica subsp. enterica serovar typhimurium; method in brief: as §1
Salmonella typhimurium [26] = test: Mutagenic activity in Salmonella typhimurium TA98 at 0.05 to 4 ug/plate by Ames test; type: toxicity, organism-based; settings: salmonella enterica subsp. enterica serovar typhimurium; method in brief: as §1
Salmonella typhimurium [27] = test: Mutagenic activity in Salmonella typhimurium TA98 at 3.1 to 250 ug/plate by Ames test; type: toxicity, organism-based; settings: salmonella enterica subsp. enterica serovar typhimurium; method in brief: as §1
Salmonella typhimurium [28] = test: Mutagenic activity in Salmonella typhimurium TA98 at 3.1 to 250 ug/plate by Ames test in presence of mouse liver S9 fraction; type: toxicity, organism-based; settings: salmonella enterica subsp. enterica serovar typhimurium; method in brief: as §1

SMILES: C=CCn1c(-c2ccc(N)cc2)cs\c1=N/N=C/C=C/c1ccco1
Activity (Salmonella typhimurium [1]): Non-toxic
pIC50 (Trypanosoma cruzi [2]): 5.05
Activity (Salmonella typhimurium [3]): Non-toxic

SMILES: C=CCn1c(C)cs/c1=N/N=C/C=C/c1ccco1
remaining at 1 h, 1000 µM [4]: > 95%
remaining at 1 h, 1000 µM [5]: > 95%
remaining at 1 h, 1000 µM [6]: > 95%
pIC50 (Trypanosoma cruzi [7]): 5.20
Activity (Salmonella typhimurium [8]): Non-toxic
Activity (Salmonella typhimurium [9]): Non-toxic
Activity (Salmonella typhimurium [10]): Non-toxic
Activity (Salmonella typhimurium [11]): Non-toxic
pIC50 (Trypanosoma cruzi [2]): < 4.60
Activity (Salmonella typhimurium [12]): Non-toxic
remaining at 1 h, 1000 µM [13]: 90%
Activity (Salmonella typhimurium [14]): Non-toxic
IC90 (Trypanosoma cruzi [15]): 51 µM
Activity (Salmonella typhimurium [16]): Non-toxic
Activity (Salmonella typhimurium [17]): Non-toxic
Activity (Salmonella typhimurium [18]): Non-toxic
Activity (Salmonella typhimurium [19]): Non-toxic

SMILES: S=C(N/N=C/c1cccs1)Nc1ccccc1
Ratio IC50 [23]: 21
pIC50 (Trypanosoma cruzi [2]): 5.33

SMILES: Br.C=CCn1c(-c2ccc(Cl)cc2)cs\c1=N/N=C/C=C/C=C/c1cccs1
Activity (Salmonella typhimurium [27]): Non-toxic
pIC50 (Trypanosoma cruzi [7]): < 4.60
Activity (Salmonella typhimurium [28]): Non-toxic
pIC50 (Trypanosoma cruzi [2]): 4.96
IC90 (Trypanosoma cruzi [15]): > 25 µM

Further lines, with some results ahead:

pIC50 (Trypanosoma cruzi [7]): 5.09
pIC50 (Trypanosoma cruzi [2]): 5.48
SMILES: C=CCn1c(-c2ccc([N+](=O)[O-])cc2)cs\c1=N/N=C/C=C/c1ccc([N+](=O)[O-])s1
Activity (Salmonella typhimurium [1]): Toxic
Activity (Salmonella typhimurium [3]): Toxic
selectivity ratio [20]: 13

pIC50 (Trypanosoma cruzi [2]): 5.54
SMILES: CC(=O)N(C1=NN(C(C)=O)C(c2ccc([N+](=O)[O-])s2)S1)c1ccccc1 (stereo not drawn)
inhibition at 48 h, 25 µM [21]: > 50%
Activity (Salmonella typhimurium [22]): Toxic
Ratio IC50 [23]: 3
Activity (Salmonella typhimurium [24]): Non-toxic

pIC50 (Trypanosoma cruzi [7]): 5.30
pIC50 (Trypanosoma cruzi [2]): 4.92
IC90 (Trypanosoma cruzi [15]): 15.9 µM
SMILES: C=CCNc1nnc(-c2ccc([N+](=O)[O-])s2)s1
Activity (Salmonella typhimurium [25]): Non-toxic
Activity (Salmonella typhimurium [26]): Non-toxic
selectivity ratio [20]: 50
